Measurements taken from ChEMBL document CHEMBL3817814, “Development and Characterization of a Potent Free Fatty Acid Receptor 1 (FFA1) Fluorescent Tracer” (J Med Chem, 2016).

Key:
[1] = target: T1, Free fatty acid receptor 1 (Homo sapiens, UniProt O14842); assay: Displacement of 3-(2-Fluoro-4-((2'-methyl-4'-(2-(2-((7-nitrobenzo[c][1,2,5]-oxadiazol-4-yl)amino)ethoxy)ethoxy)-[1,1'-biphenyl]-3-yl)-methoxy)phenyl)propanoic acid from N-terminal NLUC-tagged FFA1 receptor (unknown origin) expressed in human Flp-In T-REX-293 cell membrane coexpressing mGluR5 incubated for 1 hr by equilibrium BRET assay; format: cell membranes
[2] = target: T1, Free fatty acid receptor 1; assay: Agonist activity at human C-terminal eYFP-tagged FFA1 receptor expressed in HEK-293 cells assessed as beta-arrestin2 recruitment incubated for 5 mins by BRET assay relative to TUG-770; format: cell-based; settings: HEK293
[3] = target: T1, Free fatty acid receptor 1; assay: Agonist activity at FFA1 receptor (unknown origin) expressed in human […] cells measured for 90 secs by Fura-2 AM dye based calcium mobilization assay relative to TUG-770; format: functional, cell-based
Outline: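 Untagged FFA1 constitutively expressed in N1-FFA1 cells, plated 15,000/well 24 h ahead. Cells loaded 45 min with Fura-2 AM, washed three times, then held 15 min in HBSS. Emission at 510 nm from 340/380 nm excitation was recorded before and for 90 s after compound addition. The peak 340/380 ratio gave concentration-response curves.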

[4] = target: T1, Free fatty acid receptor 1; assay: Agonist activity at eYFP-tagged FFA1 receptor (unknown origin) expressed in human Flp-In T-REX-293 cells measured for 90 secs by Fura-2 AM dye based calcium mobilization assay; format: functional, cell-based
Outline: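 Flp-In T-REx 293 cells with doxycycline-inducible FFA1-eYFP were plated 50,000/well and induced with 100 ng/ml doxycycline 24 h before assay. Cells were Fura-2 AM loaded 45 min, washed three times and kept 15 min in HBSS. […] Mean ± S.E.M., n=3.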

[5] = target: T1, Free fatty acid receptor 1; assay: Agonist activity at human C-terminal eYFP-tagged FFA1 receptor expressed in HEK-293 cells assessed as beta-arrestin2 recruitment incubated for 5 mins by BRET assay; format: cell-based, HEK293
[6] = target: T1, Free fatty acid receptor 1; assay: Agonist activity at FFA1 receptor (unknown origin) expressed in human […] cells measured for 90 secs by Fura-2 AM dye based calcium mobilization assay; format: functional, cell-based
Outline: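 N1-FFA1 cells constitutively expressing untagged FFA1 were plated 24 h before the assay. They were loaded with Fura-2 AM for 45 min, washed three times, and held 15 min in HBSS. Fura-2 emission at 510 nm (340 or 380 nm excitation) was read before and for 90 s after compound addition. The peak 340/380 ratio gave concentration-response curves for potency.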

[7] = target: T1, Free fatty acid receptor 1; assay: Binding affinity to N-terminal NLUC-tagged FFA1 receptor (unknown origin) expressed in human Flp-In T-REX-293 cell membrane coexpressing mGluR5 incubated for 1 hr by equilibrium BRET assay; format: cell membranes
Outline: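 Membranes from NLUC-FFA1 Flp-In T-REx 293 cells (induced 24 h, 100 ng/ml doxycycline) were used at 5 µg protein/well in 50 mM HEPES, 100 mM NaCl, 10 mM CaCl2, 10 mM MgCl2. Varying tracer concentrations, up to 100 nM, were incubated 1 h at 25 °C, with 10 µM unlabeled agonist defining non-specific binding. Nano-Glo (1:800 final) was added, then 460/545 nm emission read after 5 min. Kd came from saturation fits.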

[8] = target: T1, Free fatty acid receptor 1; assay: Binding affinity to N-terminal NLUC-tagged FFA1 receptor (unknown origin) expressed in human Flp-In T-REX-293 cell membrane coexpressing mGluR5 preincubated for 5 mins followed by TUG-905 addition measured after 15 mins by kinetic BRET assay; format: cell membranes
Outline: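 Membranes (2.5 µg protein/well) were pre-incubated 5 min at 25 °C with Nano-Glo (1:800 final), and 460/545 nm emission was read every 20 s at 25 °C. After 60 s, tracer (100 nM final) was injected; 5 min later 10 µM unlabeled agonist was injected and reading continued 15 min. Non-specific signal from wells pre-dosed with unlabeled agonist was subtracted, giving koff and kon.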

T1 sequence (O14842 whole entry): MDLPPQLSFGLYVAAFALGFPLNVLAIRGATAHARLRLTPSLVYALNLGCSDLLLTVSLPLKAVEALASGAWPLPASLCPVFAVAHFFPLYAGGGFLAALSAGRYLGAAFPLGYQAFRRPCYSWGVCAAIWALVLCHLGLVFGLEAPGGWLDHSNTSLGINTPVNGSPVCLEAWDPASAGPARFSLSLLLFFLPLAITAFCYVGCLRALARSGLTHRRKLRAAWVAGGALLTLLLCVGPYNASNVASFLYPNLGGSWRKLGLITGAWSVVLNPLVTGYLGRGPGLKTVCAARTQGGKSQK

## O=C(O)CCc1ccc(NCc2cccc(Oc3ccccc3)c2)cc1 [GW9508]
[1]
  Ki: 219 nM
[2]
  Emax: 86%

## Cc1cc(OCCCS(C)(=O)=O)cc(C)c1-c1cccc(COc2ccc3c(c2)OC[C@H]3CC(=O)O)c1
[2]
  Emax: 89%
[3]
  Emax: 108%

## O=C(O)CCc1ccc(C#Cc2cccc(OCCOCCNc3ccc([N+](=O)[O-])c4nonc34)c2)cc1F
[4]
  EC50: > 1000 nM

## Cc1cc(Oc2ncc(C(F)(F)F)cc2Cl)ccc1CC1SC(=O)NC1=O (stereo not drawn)
[1]
  Ki: 69.2 nM
[2]
  Emax: 95%
[5]
  EC50: 55 nM

## Cc1ccccc1-c1cccc(CNc2ccc(CCC(=O)O)cc2)c1
[2]
  Emax: 114%

## Cc1ccccc1C#Cc1ccc(CCC(=O)O)cc1
[1]
  Ki: 631 nM
[2]
  Emax: 100%
[5]
  EC50: 67.6 nM

## CCCCCCCCCCCC(=O)O [DODECANOATE]
[1]
  pKb: 4.46
[6]
  EC50: 759 nM
[2]
  Emax: 130%
[3]
  Emax: 116%
[5]
  EC50: 7940 nM

## Cc1cc(OCCOCCNc2ccc([N+](=O)[O-])c3nonc23)ccc1-c1cccc(COc2ccc(CCC(=O)O)c(F)c2)c1
[7]
  Kd: 7.4 nM
[8]
  Kd: 4 nM
[4]
  EC50: 187 nM

## N#CCc1ccccc1C#Cc1ccc(CCC(=O)O)cc1
[2]
  Emax: 95%

## O=C(O)CCc1ccc(OCc2ccccc2)cc1 [BENZYLOXYPHENYLPROPANOIC ACID]
[1]
  Ki: 13800 nM
[2]
  Emax: 90%
